Experimental data: ChEMBL document CHEMBL3616437, “Thiazole compounds with activity against Cryptococcus gattii and Cryptococcus neoformans in vitro” (Eur J Med Chem, 2015)
Converted amounts (≈) assume the structure as drawn.

Legend:
Cryptococcus neoformans [1] = assay: Antifungal activity against Cryptococcus neoformans ATCC 24067 after 48 to 72 hrs by broth microdilution method; format: functional
Method in brief: (§1)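 CLSI M27-A3 broth microdilution. Isolates subcultured twice on SDA, 48 h at 35°C. Saline suspension adjusted to 70% transmittance at 530 nm, then diluted to 1-5 x10^3 cells/mL in RPMI with L-glutamine, 0.165 M MOPS, pH 7.0. Compounds in DMSO, tested at […]. 35°C for 48-72 h. MIC read visually as the lowest concentration giving an optically clear well.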

Vero = assay: Cytotoxicity against African green monkey Vero cells assessed as cell viability measured after 48 hrs by MTT assay; format: cell-based; conditions: Chlorocebus sabaeus
Method in brief: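 VERO cells in D-MEM with 5% FBS, used up to 20 passages. Seeded 1 x 10^4 cells/well, pre-incubated 24 h at 37°C. Exposed 48 h at 37°C, 5% CO2, to eight nonserial dilutions from 100 to 0.0128 µM, with 0.5% DMSO control. MTT reduction read-out, corrected for background and blank. IC50 reported as median with 95% CI. Triplicate, two independent experiments.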

[2] = Cytotoxicity against C57BL/6 mouse peritoneal macrophages assessed as cell viability measured after 48 hrs by MTT assay; format: cell-based; conditions: C57BL/6, Peritoneal macrophage cell
Method in brief: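 Thioglycollate-elicited peritoneal macrophages from male C57BL/6 mice, 6–8 weeks old, in RPMI with 10% FBS. Seeded 1 x 10^5 cells/well, pre-incubated 24 h at 37°C. Exposed 48 h at 37°C, 5% CO2, to eight nonserial dilutions from 100 to 0.0128 µM, with 0.5% DMSO control. MTT read-out, % inhibition versus DMSO control. IC50 reported as median with 95% CI. Triplicate, two independent experiments.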

[3] = Selectivity index, ratio of IC50 for African green monkey Vero cells to MIC for Cryptococcus neoformans ATCC 24067; format: toxicity, cell-based
[4] = Selectivity index, ratio of IC50 for C57BL/6 mouse peritoneal macrophages to MIC for Cryptococcus neoformans ATCC 24067
Method in brief: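 SI = IC50/MIC. Thioglycollate-elicited peritoneal macrophages from C57BL/6 mice are seeded at 1 x 10^5/well. They are exposed for 48 h at 37°C to eight concentrations from 100 to 0.0128 µM. Viability read by MTT versus 0.5% DMSO control, triplicate in two experiments.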

[5] = test system: Cryptococcus bacillisporus; assay: Antifungal activity against Cryptococcus gattii ATCC 32608 after 48 to 72 hrs by broth microdilution method; format: functional
Method in brief: (§2)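 CLSI M27-A3 broth microdilution in RPMI with L-glutamine, buffered to pH 7.0 with 0.165 M MOPS. Colonies grown twice on SDA, 48 h at 35°C. Inoculum set to 70% transmittance at 530 nm, then diluted to 1-5 x10^3 cells/mL. Test agents dissolved in DMSO, serially diluted, tested at 0.1 to 62.5 µM. Plates held at 35°C for 48-72 h. MIC is the lowest concentration giving an optically clear well, read visually against drug-free growth controls.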

[6] = test system: Cryptococcus gattii species complex; assay: Antifungal activity against Cryptococcus gattii 23/10993 after 48 to 72 hrs by broth microdilution method; format: functional, Cryptococcus bacillisporus; method in brief: as §2
[7] = test system: Cryptococcus gattii species complex; assay: Ratio of compound MIC for Cryptococcus gattii 23/10993 in presence of amphotericin B to compound MIC for Cryptococcus gattii 23/10993 in absence of amphotericin B by checkerboard microtiter test; format: functional, Cryptococcus bacillisporus
Method in brief: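 Checkerboard microdilution: eight two-fold dilutions of test compound (0.11 to 15.6 µM) crossed with amphotericin B (0.025 to 3.9 µM, in DMSO) or fluconazole (0.48 to 62.5 µM, in water). Inoculum per CLSI M27-A3 in RPMI-MOPS pH 7.0, 1-5 x10^3 cells/mL. Growth 48 to 72 h. Effective MIC is the combination concentration giving complete inhibition. FICs derived from MICs in combination versus alone.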

[8] = test system: Cryptococcus gattii species complex; assay: Antifungal activity against Cryptococcus gattii L28/02 after 48 to 72 hrs by broth microdilution method; format: functional, Cryptococcus bacillisporus; method in brief: as §2
[9] = test system: Cryptococcus gattii species complex; assay: Antifungal activity against Cryptococcus gattii 547/OTTI-97-PI-10 after 48 to 72 hrs by broth microdilution method; format: functional, Cryptococcus bacillisporus; method in brief: as §2
[10] = test system: Cryptococcus gattii species complex; assay: Antifungal activity against Cryptococcus gattii 135L/03 after 48 to 72 hrs by broth microdilution method; format: functional, Cryptococcus bacillisporus; method in brief: as §2
[11] = test system: Cryptococcus gattii species complex; assay: Antifungal activity against Cryptococcus gattii 196L/03 after 48 to 72 hrs by broth microdilution method; format: functional, Cryptococcus bacillisporus; method in brief: as §2
[12] = test system: Cryptococcus gattii species complex; assay: Antifungal activity against Cryptococcus gattii L27/01 after 48 to 72 hrs by broth microdilution method; format: functional, Cryptococcus bacillisporus; method in brief: as §2
[13] = test system: Cryptococcus gattii species complex; assay: Antifungal activity against Cryptococcus gattii ICB181 after 48 to 72 hrs by broth microdilution method; format: functional, Cryptococcus bacillisporus; method in brief: as §2
[14] = test system: Cryptococcus gattii species complex; assay: Antifungal activity against Cryptococcus gattii L24/01 after 48 to 72 hrs by broth microdilution method; format: functional, Cryptococcus bacillisporus; method in brief: as §2
[15] = test system: Cryptococcus gattii species complex; assay: Antifungal activity against Cryptococcus gattii LMM818 after 48 to 72 hrs by broth microdilution method; format: functional, Cryptococcus bacillisporus; method in brief: as §2
[16] = test system: Cryptococcus gattii species complex; assay: Antifungal activity against Cryptococcus gattii 1913ER after 48 to 72 hrs by broth microdilution method; format: functional, Cryptococcus bacillisporus; method in brief: as §2
Cryptococcus neoformans [17] = assay: Antifungal activity against Cryptococcus neoformans ATCC 28957 after 48 to 72 hrs by broth microdilution method; format: functional; method in brief: as §1
Cryptococcus neoformans [18] = assay: Antifungal activity against Cryptococcus neoformans ATCC 62066 after 48 to 72 hrs by broth microdilution method; format: functional
Cryptococcus neoformans [19] = assay: Antifungal activity against Cryptococcus neoformans CN31 after 48 to 72 hrs by broth microdilution method; format: functional; method in brief: as §1
Cryptococcus neoformans [20] = assay: Antifungal activity against Cryptococcus neoformans 96806 after 48 to 72 hrs by broth microdilution method; format: functional; method in brief: as §1
Cryptococcus neoformans [21] = assay: Antifungal activity against Cryptococcus neoformans 5396 after 48 to 72 hrs by broth microdilution method; format: functional; method in brief: as §1
Cryptococcus neoformans [22] = assay: Antifungal activity against Cryptococcus neoformans LMM820 after 48 to 72 hrs by broth microdilution method; format: functional; method in brief: as §1
Cryptococcus neoformans [23] = assay: Antifungal activity against Cryptococcus neoformans F10 after 48 to 72 hrs by broth microdilution method; format: functional; method in brief: as §1
Cryptococcus neoformans [24] = assay: Antifungal activity against Cryptococcus neoformans 28JF after 48 to 72 hrs by broth microdilution method; format: functional; method in brief: as §1
Cryptococcus neoformans [25] = assay: Antifungal activity against Cryptococcus neoformans VM-MCMMPI after 48 to 72 hrs by broth microdilution method; format: functional; method in brief: as §1
Cryptococcus neoformans [26] = assay: Antifungal activity against Cryptococcus neoformans 27JF after 48 to 72 hrs by broth microdilution method; format: functional; method in brief: as §1
Cryptococcus neoformans [27] = assay: Antifungal activity against Cryptococcus neoformans WP after 48 to 72 hrs by broth microdilution method; format: functional; method in brief: as §1

MIC (Cryptococcus neoformans [1]): 0.9 µM (≈ 0.257 µg/mL)
MIC [5]: 1.4 µM (≈ 0.4 µg/mL)
MIC [6]: 1.9 µM (≈ 0.542 µg/mL)
MIC [8]: 1.9 µM (≈ 0.542 µg/mL)
MIC [9]: 1.9 µM (≈ 0.542 µg/mL)
MIC [10]: 1.9 µM (≈ 0.542 µg/mL)
MIC [11]: 1.4 µM (≈ 0.4 µg/mL)
MIC [12]: 1 µM (≈ 0.285 µg/mL)
MIC [13]: 0.7 µM (≈ 0.2 µg/mL)
MIC [14]: 1.4 µM (≈ 0.4 µg/mL)
MIC [15]: 2.2 µM (≈ 0.628 µg/mL)
MIC [16]: 1.4 µM (≈ 0.4 µg/mL)
MIC (Cryptococcus neoformans [17]): 1.2 µM (≈ 0.342 µg/mL)
MIC (Cryptococcus neoformans [18]): 1.2 µM (≈ 0.342 µg/mL)
MIC (Cryptococcus neoformans [19]): 1.4 µM (≈ 0.4 µg/mL)
MIC (Cryptococcus neoformans [20]): 1.9 µM (≈ 0.542 µg/mL)
MIC (Cryptococcus neoformans [21]): 1.4 µM (≈ 0.4 µg/mL)
MIC (Cryptococcus neoformans [22]): 1.7 µM (≈ 0.485 µg/mL)
MIC (Cryptococcus neoformans [23]): 1.7 µM (≈ 0.485 µg/mL)
MIC (Cryptococcus neoformans [24]): 2.7 µM (≈ 0.771 µg/mL)
MIC (Cryptococcus neoformans [25]): 1.4 µM (≈ 0.4 µg/mL)
MIC (Cryptococcus neoformans [26]): 2.4 µM (≈ 0.685 µg/mL)
MIC (Cryptococcus neoformans [27]): 2.2 µM (≈ 0.628 µg/mL)
SMILES: C(=N\Nc1nc(-c2ccccc2)cs1)/C1CCCCC1
IC50 (Vero): > 100 µM
IC50 [2]: > 100 µM
selectivity ratio [3]: 111
Ratio [4]: 111
MFC [5]: 1.9 µM (≈ 0.542 µg/mL)
MFC [6]: 7.8 µM (≈ 2.23 µg/mL)
fractional inhibitory concentration index (FICI) [7]: 2.67
MFC [8]: 7.8 µM (≈ 2.23 µg/mL)
MFC [9]: 7.8 µM (≈ 2.23 µg/mL)
MFC [10]: 3.9 µM (≈ 1.11 µg/mL)
MFC [11]: 3.9 µM (≈ 1.11 µg/mL)
MFC [12]: 1.9 µM (≈ 0.542 µg/mL)
MFC [13]: 3.9 µM (≈ 1.11 µg/mL)
MFC [14]: 3.9 µM (≈ 1.11 µg/mL)
MFC [15]: 3.9 µM (≈ 1.11 µg/mL)
MFC [16]: 7.8 µM (≈ 2.23 µg/mL)
MFC (Cryptococcus neoformans [17]): 7.8 µM (≈ 2.23 µg/mL)
MFC (Cryptococcus neoformans [18]): 7.8 µM (≈ 2.23 µg/mL)
MFC (Cryptococcus neoformans [19]): 1.9 µM (≈ 0.542 µg/mL)
MFC (Cryptococcus neoformans [20]): 3.9 µM (≈ 1.11 µg/mL)
MFC (Cryptococcus neoformans [21]): 1.9 µM (≈ 0.542 µg/mL)
MFC (Cryptococcus neoformans [22]): 1.9 µM (≈ 0.542 µg/mL)
MFC (Cryptococcus neoformans [23]): 3.9 µM (≈ 1.11 µg/mL)
MFC (Cryptococcus neoformans [24]): 7.8 µM (≈ 2.23 µg/mL)
MFC (Cryptococcus neoformans [25]): 3.9 µM (≈ 1.11 µg/mL)
MFC (Cryptococcus neoformans [26]): 7.8 µM (≈ 2.23 µg/mL)
MFC (Cryptococcus neoformans [27]): 3.9 µM (≈ 1.11 µg/mL)
